Only some compounds are listed: those with a hit (about 4.4% of all), similar ones and a draw of the others.
HSF1 inhib: HSF1 inhibition. NIH3T3-HGL HSE-luciferase, MG132-induced, luminescence 8 h; hits give low values. activity change, negative = inhibition, % at 7.5 µM (by protocol). hit rate 0.77% among 300,000. AID 2098;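 active means more than half of replicate wells show activity change below -50%, luminescence cut by over half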;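 further: luciferase reports HSF-1 transcriptional activity via heat shock element; 0% = median of DMSO wells and -100% = zero luminescence signal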
Calb FLC: C. albicans growth modulation with fluconazole; C. albicans CaCi-2 + fluconazole, Alamar Blue growth, 48 h; growth inhibition, % (no concentration beside the values); hit rate 0.57% among 300,000;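 active means growth inhibition above about 58% in most replicates, limit read from the data, passing the limit was not always enough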;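 further: all wells also contain fluconazole at 8 µg/ml as a sub-toxic cotreatment; 0% = median of DMSO wells and 100% = median of geldanamycin control wells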
T cruzi inh: T. cruzi replication inhibition. T. cruzi beta-gal in NIH3T3, luminescence, 90 h. AID 1885. hit rate 1.4% among 300,000. inhibition, % (concentration not given with the values);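 active means mean inhibition across valid replicates above about 55%, limit read from the data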;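 further: signal also drops with host cell toxicity which is not excluded here; 0% = plate median of DMSO wells and 100% = zero luminescence signal; higher percent means less beta-gal luminescence so fewer parasites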
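System: mouse NIH/3T3 fibroblasts infected with β-gal-expressing T. cruzi Tulahuen C4 / Input: NIH/3T3 cells, 5,000 per well / Buffer or medium: Low-serum DMEM with 2% FBS / Probe or stimulus: 5000 reporter trypomastigotes per well / Schedule: ≥90 h infection period, 3 h prior cell attachment / Measured by: GalScreen luminescence, 60 min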
HSF1 activator: increases HSF-1 driven luciferase reporter signal | NIH3T3-HGL HSF-1 luciferase reporter, MG132, 8 h; 100% = twice DMSO control signal | activation, % at 9 µM | hit rate 1.7% among 300,000 | AID 504408;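 active means mean replicate activation of at least 50% with a set share of replicates each reaching 50%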;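 further: 0% = median of the neutral control wells and 100% = twice that signal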
HIF activator: HIF pathway transcriptional activation; AID 1910; U2OS HRE-luciferase reporter, luminescence; normalized: DMSO 0%, desferrioxamine 100%; hit rate 0.32% among 300,000; activation, % at 7.5 µM (by protocol);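 active means mean activation of at least 10% of the iron chelator positive control signal, with at least half of replicates also reaching 10%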
* marks the source's active call; other numbers are inactive results; ? = inconclusive; nt = no result given.

SMILES | HSF1 inhib | Calb FLC | T cruzi inh | HSF1 activator | HIF activator
CC(=O)NC(=S)NNC(=O)CCc1ccccc1 | -5 | -15 | -11 | -8 | 0
O=C(CSc1nnc(Cc2ccccc2)o1)N1CCCc2ccccc21 | 1 | -6 | 2 | 2 | 0
O=C(NCc1ccc(Cl)cc1Cl)Nc1ccccc1 | 38 | 3 | 0 | 71* | 2
CCCC(=O)N1CCN(c2ccc(NC(=O)c3cc4ccccc4o3)cc2Cl)CC1 | -79* | -1 | 48 | -78 | 0
O=C(CSc1nnnn1-c1ccc(O)cc1)c1cc2ccccc2o1 | 2 | -2 | 5 | 17 | 0
Cc1cc(C)c2cc(CN(CCO)C(=O)Nc3ccc(F)cc3)c(=O)[nH]c2c1 | -5 | -4 | 34 | -13 | 0
Cc1ccc(C(=O)NCc2ccc(N3CCN(C)CC3)cc2)cc1C | -69* | 16 | 11 | -75 | 2
O=C1CS/C(=N/N=C/c2cccs2)N1Cc1ccc(F)cc1 | 9 | -1 | 12 | 25 | 1
COc1cccc(-n2c(SCC(=O)NCC3CCCO3)nc3c(c2=O)SCC3)c1 (stereo unspecified) | -72* | -7 | 5 | -78 | 0
COc1cc(CN(CCN(C)C)Cc2ccccc2)ccc1OCc1ccccc1 | 4 | -4 | 6 | 5 | 0
Cc1c(C(=O)Nc2ccc(F)cc2)sc2ncn(CC(=O)N3CCCCC3)c(=O)c12 | -55* | -4 | 16 | -64 | 0
COc1ccc(N(C(=O)c2cnccn2)C(C(=O)NC2CCCCC2)c2ccc(Cl)cc2)cc1 (stereo unspecified) | 0 | 1 | 2 | -6 | -1
CN1CCN(c2ccccc2NC(=O)c2ccc(-c3ccc(Cl)c(Cl)c3)o2)CC1 | 0 | -4 | 39 | 9 | 1
COC(=O)c1ccc(CSc2nc3ccccc3c(=O)n2CC(C)C)o1 | 36 | -13 | 14 | 71* | 0
O=C(C[n+]1cc(-c2ccccc2)n2c1CCC2)N1c2ccccc2Sc2ccccc21 | -2 | -2 | 40 | 15 | 0
O=C(NCc1cccnc1)C(=O)NCC(c1ccco1)N1CCN(c2ccccc2)CC1 (stereo unspecified) | 41 | ? | -21 | 80* | 0
COCCNC(=S)NNc1ccccc1[N+](=O)[O-] | 0 | 22 | 5 | -3 | 1
CC(=O)Oc1c(-c2ccc(Br)o2)oc2ccccc2c1=O | -2 | 85* | -5 | 8 | 1
O=C(N1CCCCC1)N1CCN(S(=O)(=O)c2ccccc2)CC1 | -71* | -5 | -16 | -77 | 1
CCOc1ccc(CC(=O)N2CCC3(CC2)NCCc2[nH]cnc23)cc1 | -62* | 4 | -20 | -71 | 0
O=C(Nc1ccc(N2CCCC2)c(Cl)c1)c1ccc(Br)o1 | -4 | -9 | 55* | 9 | 3
Cc1nc2ccccc2n1/N=C/c1ccc([N+](=O)[O-])o1 | 41 | -47 | 42 | 77* | 0
CCOC(=O)c1c(-c2cccc([N+](=O)[O-])c2)cn2ccccc12 | 13 | 29 | 4 | 20 | 0
COc1ccc(-c2nnc(-c3ccc(Br)o3)o2)cc1OC | 5 | 44 | 5 | 18 | 3
O=C1OC(/C=C/c2ccccc2)=NC/1=C/C=C/c1ccccc1 | 82 | 30 | -12 | 112* | 0
SMILES | HSF1 inhib | Calb FLC | T cruzi inh | HSF1 activator | HIF activator
CC(=O)N1CCN(S(=O)(=O)c2ccc(S(=O)(=O)NC3CCCCC3)cc2)CC1 | 10 | 1 | -10 | -5 | -2
CC(Sc1nc2ccccc2c(=O)n1CC1CCCO1)C(=O)Nc1ccc(S(N)(=O)=O)cc1 (stereo unspecified) | 25 | -3 | 0 | 56* | 0
COc1cc(COc2ccc3c(C)c(CC(=O)O)c(=O)oc3c2C)cc(OC)c1OC | -6 | 6 | -1 | -1 | -9
Cc1ccc(O)c(/C=N/NC(=O)c2[nH]ncc2Br)c1 | 20 | -6 | -13 | 43 | 7
COc1ccc(CCN(C)CCC(=O)Nc2ccc(C)cc2)cc1OC | -4 | 1 | 59* | 16 | 0
CCCOc1ccc(-c2nc(SCc3ccccc3)[nH]c(=O)c2C#N)cc1OC | -3 | 43 | 56* | -2 | -1
Cc1ccc(OCC(=O)NC(=S)Nc2ccc(Br)cn2)cc1 | -6 | -1 | 1 | 0 | 0
COCc1cc(=O)[nH]c(SCCS(=O)(=O)c2ccc(C)cc2)n1 | 7 | 8 | 5 | 26 | 0
